Like-named read-outs stand apart in the source and are kept apart here.
Experiments:
[1] = target: triheteromeric GluN1/2A/2B receptors; settings: read-out: glycine EC50; previously reported; ref Lotti et al., 2025; cited from earlier work
[2] = system: NMDA receptor-mediated EPSCs from CA1 pyramidal neurons; format: cell-based, mouse; settings: 3 μM compound, baseline vs following NAM application
Method in brief: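 Hippocampal slices from 3–5-week-old male and female C57BL/6J mice, perfused with aCSF at 32 °C. Whole-cell recordings from CA1 cells with Cs-based internal solution at +40 mV. Schaffer collaterals stimulated every 30 s with 10 μM NBQX and 10 μM gabazine. After 5-min baseline, test compound bath-applied at 3 μM. τW from double-exponential fit of deactivation; ratio paired t-test.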

[3] = target: T1, GluN1/2A receptors (Rattus norvegicus, UniProt P35439+Q00959); settings: ref Lotti et al., 2025, cited from earlier work; for Kb: read-out: binding affinity KB
[4] = target: GluN1/2C receptors (Rattus norvegicus, UniProt P35439+Q00961); assay: Two-electrode voltage-clamp recordings of recombinant GluN1/2C receptors; format: cell-based; settings: for selectivity for GluN1/2A over GluN1/2C: glycine concentration close to respective EC50
[5] = target: GluN1/2A-M788T (Rattus norvegicus, UniProt P35439+Q00959, M788T); assay: Two-electrode voltage-clamp recordings, mutant GluN1/2A-M788T; format: cell-based
[6] = target: GluN1/2A-T797S (Rattus norvegicus, UniProt P35439+Q00959, T797S); assay: Two-electrode voltage-clamp recordings, mutant GluN1/2A-T797S; format: cell-based
[7] = target: T1, GluN1/2A receptors; format: cell-based; settings: for selectivity for GluN1/2A over GluN1/2B-D receptors: in 1 μM glycine; for IC50: read-out: IC50 (95% CI), […] μM glycine
[8] = target: GluN1/2A-M788I (Rattus norvegicus, UniProt P35439+Q00959, M788I); assay: Two-electrode voltage-clamp recordings, mutant GluN1/2A-M788I; format: cell-based
[9] = target: GluN1/2A-V529I (Rattus norvegicus, UniProt P35439+Q00959, V529I); assay: Two-electrode voltage-clamp recordings, mutant GluN1/2A-V529I; format: cell-based
[10] = target: GluN1/2D receptors (Rattus norvegicus, UniProt P35439+Q62645); assay: Two-electrode voltage-clamp recordings of recombinant GluN1/2D receptors; format: cell-based; settings: for Hill slope nH of inhibition: 0.1 μM glycine, 100 μM glutamate; for selectivity for GluN1/2A over GluN1/2D: glycine concentration close to respective EC50
[11] = system: triheteromeric GluN1/2A/2B receptors; format: cell-based, rat; settings: 100 μM glutamate; for Hill slope nH of inhibition: 1 μM glycine; for IC50: read-out: IC50 (95% CI), […] μM glycine
[12] = target: GluN1/2A-V783F (Rattus norvegicus, UniProt P35439+Q00959, V783F); assay: Two-electrode voltage-clamp recordings, mutant GluN1/2A-V783F; format: cell-based; settings: 0.5 μM glycine; for Hill slope nH of inhibition: 300 μM glutamate; for decrease of potency compared to wild type GluN1/2A: saturating glutamate
[13] = target: GluN1/2B receptors (Rattus norvegicus, UniProt P35439+Q00960); assay: Two-electrode voltage-clamp recordings of recombinant GluN1/2B receptors; format: cell-based; settings: for Hill slope nH of inhibition: 0.3 μM glycine, 100 μM glutamate; for selectivity for GluN1/2A over GluN1/2B: glycine concentration close to respective EC50
[14] = target: GluN1/2A-E789Q (Rattus norvegicus, UniProt P35439+Q00959, E789Q); assay: Two-electrode voltage-clamp recordings, mutant GluN1/2A-E789Q; format: cell-based
[15] = target: GluN1/2A-V783L (Rattus norvegicus, UniProt P35439+Q00959, V783L); assay: Two-electrode voltage-clamp recordings, mutant GluN1/2A-V783L; format: cell-based; settings: 0.5 μM glycine; for Hill slope nH of inhibition: 300 μM glutamate; for decrease of potency compared to wild type GluN1/2A: saturating glutamate
[16] = ref Volkmann et al., 2016; cited from earlier work
[17] = target: GluN1/2A-Y754K (Rattus norvegicus, UniProt P35439+Q00959, Y754K); assay: Two-electrode voltage-clamp recordings, mutant GluN1/2A-Y754K; format: cell-based; settings: 300 μM glutamate
[18] = target: GluN1/2A-I755F (Rattus norvegicus, UniProt P35439+Q00959, I755F); assay: Two-electrode voltage-clamp recordings, mutant GluN1/2A-I755F; format: cell-based
[19] = target: GluN1/2A-I755V (Rattus norvegicus, UniProt P35439+Q00959, I755V); assay: Two-electrode voltage-clamp recordings, mutant GluN1/2A-I755V; format: cell-based; settings: 300 μM glutamate
[20] = target: T1, GluN1/2A receptors; format: cell-based; settings: global non-linear regression of glycine concentration-response data
[21] = target: GluN1/2A-I755V+Y754K (Rattus norvegicus, UniProt P35439+Q00959, I755V/Y754K); assay: Two-electrode voltage-clamp recordings, mutant GluN1/2A-I755V+Y754K; format: cell-based; settings: 1 μM glycine, 300 μM glutamate
[22] = glycine near EC50, saturating glutamate
[23] = read-out: IC50 (95% CI), […] μM glycine, 300 μM glutamate
[24] = read-out: IC50 (95% CI), […] μM glycine

Sequence of GluN1/2A-T797S (Q00959 23-1464 T797S, other chains not shown): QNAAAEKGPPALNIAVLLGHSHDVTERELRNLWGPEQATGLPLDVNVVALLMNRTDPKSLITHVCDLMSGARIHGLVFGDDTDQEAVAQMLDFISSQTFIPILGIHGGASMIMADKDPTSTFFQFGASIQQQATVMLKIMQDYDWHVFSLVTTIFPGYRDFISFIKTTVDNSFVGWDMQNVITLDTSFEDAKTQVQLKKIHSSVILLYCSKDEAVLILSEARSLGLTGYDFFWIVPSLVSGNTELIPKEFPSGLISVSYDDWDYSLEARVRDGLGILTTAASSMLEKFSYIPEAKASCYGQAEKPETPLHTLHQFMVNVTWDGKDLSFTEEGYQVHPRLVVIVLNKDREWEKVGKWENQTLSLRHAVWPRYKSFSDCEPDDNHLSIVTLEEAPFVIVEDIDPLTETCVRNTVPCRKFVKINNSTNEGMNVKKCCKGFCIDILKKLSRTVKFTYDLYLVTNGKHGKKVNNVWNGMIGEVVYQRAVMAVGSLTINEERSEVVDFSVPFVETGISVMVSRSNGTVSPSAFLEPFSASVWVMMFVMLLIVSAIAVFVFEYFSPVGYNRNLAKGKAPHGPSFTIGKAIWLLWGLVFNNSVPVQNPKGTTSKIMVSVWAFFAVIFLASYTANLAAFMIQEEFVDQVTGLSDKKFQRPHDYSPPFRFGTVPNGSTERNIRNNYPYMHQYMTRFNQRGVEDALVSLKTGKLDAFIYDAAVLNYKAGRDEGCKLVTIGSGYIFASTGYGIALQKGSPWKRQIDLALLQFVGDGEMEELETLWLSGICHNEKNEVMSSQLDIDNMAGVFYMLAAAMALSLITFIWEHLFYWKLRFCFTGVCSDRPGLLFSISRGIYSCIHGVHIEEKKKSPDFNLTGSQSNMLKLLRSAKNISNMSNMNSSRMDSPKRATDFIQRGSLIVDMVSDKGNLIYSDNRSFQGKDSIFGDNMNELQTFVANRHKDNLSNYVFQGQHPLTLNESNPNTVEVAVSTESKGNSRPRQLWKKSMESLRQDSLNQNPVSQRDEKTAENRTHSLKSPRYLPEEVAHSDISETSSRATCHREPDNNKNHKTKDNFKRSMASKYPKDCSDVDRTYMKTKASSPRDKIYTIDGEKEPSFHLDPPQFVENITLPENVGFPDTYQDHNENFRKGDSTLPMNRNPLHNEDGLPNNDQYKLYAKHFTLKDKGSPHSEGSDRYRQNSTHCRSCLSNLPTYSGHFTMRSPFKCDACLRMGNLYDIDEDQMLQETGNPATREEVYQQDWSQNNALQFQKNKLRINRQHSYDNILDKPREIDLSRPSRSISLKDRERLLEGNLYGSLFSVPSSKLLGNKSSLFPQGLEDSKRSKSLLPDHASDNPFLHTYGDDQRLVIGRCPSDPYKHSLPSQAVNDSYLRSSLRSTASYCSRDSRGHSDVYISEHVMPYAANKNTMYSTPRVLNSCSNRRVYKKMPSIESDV
Sequence of GluN1/2D receptors (Q62645 28-1323, other chains not shown): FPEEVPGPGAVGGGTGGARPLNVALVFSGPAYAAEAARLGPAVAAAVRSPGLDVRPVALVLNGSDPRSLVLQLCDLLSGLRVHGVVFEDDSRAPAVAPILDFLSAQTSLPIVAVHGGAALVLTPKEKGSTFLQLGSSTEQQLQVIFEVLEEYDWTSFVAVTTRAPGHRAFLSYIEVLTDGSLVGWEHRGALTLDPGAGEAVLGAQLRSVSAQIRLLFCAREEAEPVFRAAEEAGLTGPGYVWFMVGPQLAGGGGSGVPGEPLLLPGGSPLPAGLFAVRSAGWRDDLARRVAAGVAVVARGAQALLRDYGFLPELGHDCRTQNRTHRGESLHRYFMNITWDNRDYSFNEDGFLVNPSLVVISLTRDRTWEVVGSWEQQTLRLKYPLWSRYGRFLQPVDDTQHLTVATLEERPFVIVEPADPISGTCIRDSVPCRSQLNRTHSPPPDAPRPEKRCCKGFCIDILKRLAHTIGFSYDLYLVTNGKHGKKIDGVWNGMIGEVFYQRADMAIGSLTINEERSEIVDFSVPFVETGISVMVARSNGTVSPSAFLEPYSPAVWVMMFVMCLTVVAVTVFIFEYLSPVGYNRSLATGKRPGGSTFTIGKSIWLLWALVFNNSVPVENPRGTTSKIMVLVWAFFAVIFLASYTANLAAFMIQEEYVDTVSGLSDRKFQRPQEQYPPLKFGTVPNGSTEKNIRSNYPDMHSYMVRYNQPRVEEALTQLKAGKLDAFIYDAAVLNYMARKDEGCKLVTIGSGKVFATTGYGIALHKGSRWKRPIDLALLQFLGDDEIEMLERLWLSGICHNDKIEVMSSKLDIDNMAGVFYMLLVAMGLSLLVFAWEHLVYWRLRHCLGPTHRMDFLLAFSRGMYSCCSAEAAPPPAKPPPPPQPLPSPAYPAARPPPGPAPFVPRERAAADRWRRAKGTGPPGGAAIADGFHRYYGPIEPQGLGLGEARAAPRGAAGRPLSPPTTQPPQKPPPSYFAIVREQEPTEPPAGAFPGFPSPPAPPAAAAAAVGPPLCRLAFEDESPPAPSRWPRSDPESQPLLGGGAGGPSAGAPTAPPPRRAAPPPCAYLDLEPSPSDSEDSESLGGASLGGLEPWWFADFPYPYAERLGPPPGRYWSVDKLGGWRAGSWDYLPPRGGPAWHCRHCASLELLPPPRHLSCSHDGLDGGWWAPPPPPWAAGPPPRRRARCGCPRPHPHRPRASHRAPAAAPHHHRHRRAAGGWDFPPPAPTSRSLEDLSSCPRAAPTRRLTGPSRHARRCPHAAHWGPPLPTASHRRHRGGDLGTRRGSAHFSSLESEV
Sequence of GluN1/2A-M788I (Q00959 23-1464 M788I, other chains not shown): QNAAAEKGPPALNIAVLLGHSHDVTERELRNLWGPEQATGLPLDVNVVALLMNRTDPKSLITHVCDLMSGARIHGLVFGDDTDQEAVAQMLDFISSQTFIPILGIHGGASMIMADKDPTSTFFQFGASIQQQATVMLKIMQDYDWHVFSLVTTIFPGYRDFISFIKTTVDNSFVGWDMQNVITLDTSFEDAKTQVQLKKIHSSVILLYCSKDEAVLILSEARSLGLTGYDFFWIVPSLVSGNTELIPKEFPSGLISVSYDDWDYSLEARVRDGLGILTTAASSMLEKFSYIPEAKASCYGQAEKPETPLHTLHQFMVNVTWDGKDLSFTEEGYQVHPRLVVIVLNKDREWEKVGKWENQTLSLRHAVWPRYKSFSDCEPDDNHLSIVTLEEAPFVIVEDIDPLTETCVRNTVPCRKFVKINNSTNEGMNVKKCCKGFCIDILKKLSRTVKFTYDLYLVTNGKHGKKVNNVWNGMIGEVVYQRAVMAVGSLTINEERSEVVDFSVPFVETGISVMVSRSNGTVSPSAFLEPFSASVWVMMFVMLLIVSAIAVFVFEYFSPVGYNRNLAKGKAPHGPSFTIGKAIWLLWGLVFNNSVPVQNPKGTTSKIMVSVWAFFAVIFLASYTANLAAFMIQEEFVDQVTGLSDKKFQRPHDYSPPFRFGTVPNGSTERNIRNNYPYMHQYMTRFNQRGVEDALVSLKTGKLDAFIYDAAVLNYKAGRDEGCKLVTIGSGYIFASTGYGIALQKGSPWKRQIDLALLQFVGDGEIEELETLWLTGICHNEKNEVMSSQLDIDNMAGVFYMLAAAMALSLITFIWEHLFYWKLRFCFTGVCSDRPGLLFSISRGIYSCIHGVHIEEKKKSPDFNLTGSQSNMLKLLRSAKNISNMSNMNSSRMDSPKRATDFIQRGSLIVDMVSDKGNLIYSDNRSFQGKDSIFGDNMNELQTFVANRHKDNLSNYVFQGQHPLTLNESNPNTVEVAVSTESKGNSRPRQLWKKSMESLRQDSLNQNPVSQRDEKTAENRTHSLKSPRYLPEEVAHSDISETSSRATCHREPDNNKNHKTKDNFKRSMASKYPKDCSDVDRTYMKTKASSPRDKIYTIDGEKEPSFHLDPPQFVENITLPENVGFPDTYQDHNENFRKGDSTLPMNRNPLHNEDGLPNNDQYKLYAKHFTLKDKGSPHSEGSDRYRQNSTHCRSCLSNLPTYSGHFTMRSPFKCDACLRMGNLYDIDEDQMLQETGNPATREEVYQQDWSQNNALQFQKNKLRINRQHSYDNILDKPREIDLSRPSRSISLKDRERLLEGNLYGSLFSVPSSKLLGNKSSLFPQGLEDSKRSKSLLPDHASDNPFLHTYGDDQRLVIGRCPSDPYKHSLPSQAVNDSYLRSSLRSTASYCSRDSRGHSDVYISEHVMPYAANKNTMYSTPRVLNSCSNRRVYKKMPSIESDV

SMILES | Kb [3] [nM] | negative allosteric interaction constant α [3] | selectivity for GluN1/2A over GluN1/2C [4] [fold] | Hill slope nH of inhibition ([7]; 1 μM glycine, 100 μM glutamate) | selectivity for GluN1/2A over GluN1/2B-D receptors [7] [fold] | IC50 ([7]; 100 μM glutamate) [µM] | Hill slope nH of inhibition [10] | selectivity for GluN1/2A over GluN1/2D [10] [fold] | Hill slope nH of inhibition [11] | IC50 [11] [µM] | Hill slope nH of inhibition [12] | decrease of potency compared to wild type GluN1/2A [12] [fold] | Hill slope nH of inhibition [13] | selectivity for GluN1/2A over GluN1/2B [13] [fold] | Hill slope nH of inhibition [15] | decrease of potency compared to wild type GluN1/2A [15] [fold] | also measured
NCC(=O)O [Glycine] | – | – | – | – | – | – | – | – | – | – | – | – | – | – | – | – | EC50 [1]: 990 nM
Cc1ncc(CNC(=O)c2cnc(CNS(=O)(=O)c3ccc(F)c(Cl)c3)cn2)s1 [MPX-004] | 9.3 | 0.0018 | – | – | – | – | – | – | – | – | – | – | – | – | – | – | effect on EPSC decay times (weighted deactivation time constant τW) [2]: increases EPSC decay times
O=C(NNC(=O)c1ccc(CNS(=O)(=O)c2ccc(F)c(Cl)c2)cc1)c1ccccc1 [TCN-201] | 42 | 0.0032 | > 50 | 1.2 | > 50 | 0.1 | 1.9 | 39 | 1.2 | 0.28 | 1.1 | 1.9 | 1.6 | 30 | 1.1 | 8.1 | Hill slope nH of inhibition ([5]; 0.3 μM glycine, 300 μM glutamate): 1.4; decrease of potency compared to wild type GluN1/2A [5, 22]: no significant effects; IC50 ([5]; read-out: IC50 (95% CI), 0.3 μM glycine, 300 μM glutamate): 140 nM; Hill slope nH of inhibition ([6]; 1 μM glycine, 300 μM glutamate): 1.4; decrease of potency compared to wild type GluN1/2A [6, 22]: no significant effects; IC50 [6, 23]: 0.068 µM; Hill slope nH of inhibition ([8]; 1 μM glycine, 300 μM glutamate): 1.3; decrease of potency compared to wild type GluN1/2A [8, 22]: no significant effects; IC50 [8, 23]: 0.12 µM; Hill slope nH of inhibition ([9]; 1 μM glycine, 300 μM glutamate): 1.5; decrease of potency compared to wild type GluN1/2A [9, 22]: 1.5 fold; Hill slope nH of inhibition ([14]; 1 μM glycine, 300 μM glutamate): 1.3; change of potency compared to wild type GluN1/2A [14, 22]: no significant effects; IC50 [14, 23]: 0.078 µM; blood-brain barrier penetration [16]: lack blood-brain barrier penetration
O=C(CSc1nnc(NCc2ccccc2)s1)NCC1CCCCC1 [TCN-213] | – | – | 16 | 1.1 | > 50 | 0.83 | 1.5 | 29 | 0.9 | 4 | 1.1 | 2.6 | 1.3 | 22 | 1.1 | 4.8 | Hill slope nH of inhibition ([4]; 0.3 μM glycine, 100 μM glutamate): 1.1; Hill slope nH of inhibition ([17]; 1 μM glycine): 1.1; IC50 [17, 24]: 1.2 µM; Hill slope nH of inhibition ([7]; 1 μM glycine, 10 μM glutamate): 1.1; Hill slope nH of inhibition ([7]; 30 μM glycine, 300 μM glutamate): 1.3; IC50 ([7]; 10 μM glutamate): 0.96 µM; Hill slope nH of inhibition ([18]; 1 μM glycine, 300 μM glutamate): 1.0; reduction of potency compared to wild type GluN1/2A ([18]; glycine EC50 concentration, saturating glutamate): not significantly different; IC50 [18, 23]: 1.1 µM; Hill slope nH of inhibition ([19]; 1 μM glycine): 1.1; IC50 [19, 24]: 1.2 µM; allosteric constant α [20]: 0.043; Hill slope nH of inhibition [21]: 1.0

— publication PMC12772459 (The Journal of general physiology, 2025)
